Published values collected from several papers.
Each line is one published result; the experiments were not run side by side.
Observed: microbial growth

| SMILES | organism | method | strain | time | MIC |
| --- | --- | --- | --- | --- | --- |
| O=C(Nc1ccc2c(c1)OC(F)(F)O2)Nc1ccc(Cl)c(C(F)(F)F)c1 | Klebsiella aerogenes | – | DSM30053 | – | > 100 µM |
| CCCCCCC/C=C/C(=O)N1C(=O)/C(=C(\O)C2CCNCC2)C(=O)C1CC(C)C (stereo not drawn) | Stenotrophomonas maltophilia | – | ATCC13637 | – | 25 µg/mL |
| O=C1NC(=S)S/C1=C\c1ccc(-c2ccc(N(c3ccccc3)c3ccccc3)cc2)cc1 | Streptococcus pyogenes | broth dilution | ATCC19615 | – | 1000 µg/mL |
| CCc1cc(Nc2cc(=O)n(CCCCO)c(=O)[nH]2)ccc1C | Bifidobacterium | agar dilution | – | 48 h | > 32 µg/mL |
| O=C1NC(=S)S/C1=C\c1ccc(-c2ccc(N(c3ccccc3)c3ccccc3)cc2)c2ccccc12 | Streptococcus mutans | broth dilution | ATCC25175 | – | 1000 µg/mL |
| O=C(O)c1cn(C2CC2)c2cc(N3CCNCC3)c(F)cc2c1=O | Klebsiella aerogenes | – | DSM30053 | – | 0.125 µg/mL |
| CCCCCCC/C=C/C(=O)N1C(=O)/C(=C(\O)c2ccc(O)cc2)C(=O)C1CC(C)C (stereo not drawn) | Stenotrophomonas maltophilia | – | ATCC13637 | – | 200 µg/mL |
| CN[C@H](CC(C)C)C(=O)N[C@H]1C(=O)N[C@@H](CC(N)=O)C(=O)N[C@H]2C(=O)N[C@H]3C(=O)N[C@H](C(=O)N[C@H](C(=O)O)c4cc(O)cc(O)c4-c4cc3ccc4O)[C@H](O)c3ccc(c(Cl)c3)Oc3cc2cc(c3O[C@@H]2O[C@H](CO)[C@@H](O)[C@H](O)[C@H]2O[C@H]2C[C@](C)(N)[C@H](O)[C@H](C)O2)Oc2ccc(cc2Cl)[C@H]1O | Streptococcus mutans | broth dilution | ATCC25175 | – | 0.98 µg/mL |
| CCCCCCC/C=C/C(=O)N1CC(=O)/C(=C(\C)O)C1=O | Stenotrophomonas maltophilia | – | ATCC13637 | – | 100 µg/mL |
| CO[C@@H](C(N)=O)[C@H](NC(=O)c1ccc(NC(=O)c2ccc(C#N)cc2)cc1)C(=O)Nc1ccc(C(=O)Nc2ccc(C(=O)Nc3ccc(C(=O)O)cc3)c(O)c2OC(C)C)cc1 | Klebsiella aerogenes | – | DSM30053 | – | 2 µg/mL |
| Cc1ncc([N+](=O)[O-])n1CCO | Bifidobacterium | agar dilution | – | 48 h | > 16 µg/mL |
| CCCCCCC/C=C/C(=O)N1C(=O)/C(=C(\O)c2ccncc2)C(=O)C1CC(C)C (stereo not drawn) | Stenotrophomonas maltophilia | – | ATCC13637 | – | 200 µg/mL |
| O=C1NC(=S)N/C1=C\c1c2ccccc2c(-c2ccc(N(c3ccccc3)c3ccccc3)cc2)c2ccccc12 | Streptococcus pyogenes | broth dilution | ATCC19615 | – | > 1000 µg/mL |
| CCCCCCC/C=C/C(=O)N1C(=O)/C(=C(/C)O)C(=O)C1CCCCN (stereo not drawn) | Stenotrophomonas maltophilia | – | ATCC13637 | – | > 200 µg/mL |
| CC(C)Oc1c(NC(=O)c2ccc(NC(=O)[C@H](CC(N)=O)NC(=O)c3ccc(NC(=O)c4ccc(C#N)s4)cc3)cc2)ccc(C(=O)Nc2ccc(C(=O)O)cc2)c1O | Klebsiella aerogenes | – | DSM30053 | – | 0.25 µg/mL |
